Laboratory results: ChEMBL document CHEMBL3745677, “Discovery of 6-(4-{[5-Cyclopropyl-3-(2,6-dichlorophenyl)isoxazol-4-yl]methoxy}piperidin-1-yl)-1-methyl-1H-indole-3-carboxylic Acid: A Novel FXR Agonist for the Treatment of Dyslipidemia” (J Med Chem, 2015)

Key:
Rattus norvegicus [1] = assay: Antidyslipidemic activity in ZDF rat assessed as HDL level at 10 mg/kg for 9 days by FPLC analysis (reference value: 48.3 mg/dL); assay type: functional, Zucker
Rattus norvegicus [2] = assay: Antidyslipidemic activity in ZDF rat assessed as HDL level at 10 mg/kg cotreated with 0.3 mg/kg rosiglitazone for 9 days by FPLC analysis (reference value: 48.3 mg/dL); assay type: functional, Zucker
[3] = Tmax in Sprague-Dawley rat at 3 mg/kg, po by LC-MS/MS analysis; assay type: ADME, organism-based; details: in vivo
Outline: (§1)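 Oral/nasogastric dosing at 3 mpk in 1.0% CMC/0.25% PS80/0.05% antifoam in purified water. Plasma samples collected and analyzed by LC-MS/MS; parameters reported as mean ± SD, N=2-3.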

[4] = AUC (0 to 24 hrs) in Sprague-Dawley rat at 3 mg/kg, po by LC-MS/MS analysis; assay type: ADME, organism-based; design: time < 24 hr, dose 3 mg/kg, route oral; details: in vivo
Outline: (§2)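 Sprague Dawley rats, Beagle dogs and Cynomolgus monkeys were dosed IV at 1 mg/kg (rat, dog) or 0.91 mpk (monkey) in 5% Solutol/5% EtOH in saline. Oral/nasogastric dosing was 3 mpk in 1.0% CMC/0.25% PS80/0.05% antifoam in purified water. Samples were processed to plasma and analysed by LC-MS/MS; values are mean ± SD, N=2-3.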

[5] = Terminal half life in Sprague-Dawley rat at 3 mg/kg, po by LC-MS/MS analysis; assay type: ADME, organism-based; details: in vivo, read-out: beta t1/2 (converted); outline: as §1
Mus musculus [6] = assay: Antidyslipidemic activity in western-diet fed mouse expressing LDL-receptor (-/-) assessed as decrease in triglyceride level at 1 mg/kg qd for a week administered via gavage by FPLC analysis; assay type: functional; details: po
Mus musculus [7] = assay: Antidyslipidemic activity in western-diet fed mouse expressing LDL-receptor (-/-) assessed as decrease in triglyceride level at 10 mg/kg qd for a week administered via gavage […]; assay type: functional; details: po
Outline: (§3)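 Male LDLR null mice, six per group, were gavaged once daily for one week with compound (in situ sodium salt) or vehicle (5% Solutol, 5% EtOH, 1% wt/v CMC) at 5 mL/kg. On day 7 they were bled by cardiac puncture under CO2 anaesthesia. Serum cholesterol and triglycerides were measured enzymatically on a clinical chemistry analyser (mean ± SD, n=6). ED50 was obtained by nonlinear regression.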

Mus musculus [8] = assay: Antidyslipidemic activity in western-diet fed mouse expressing LDL-receptor (-/-) assessed as decrease in triglyceride level at 30 mg/kg qd for a week administered via gavage […]; assay type: functional; details: po; outline: as §3
Mus musculus [9] = assay: Antidyslipidemic activity in western-diet fed mouse expressing LDL-receptor (-/-) assessed as decrease in total cholesterol level at 3 mg/kg qd for a week administered via gavage […]; assay type: functional; details: po; outline: as §3
Mus musculus [10] = assay: Antidyslipidemic activity in western-diet fed mouse expressing LDL-receptor (-/-) assessed as decrease in total cholesterol level at 30 mg/kg qd for a week administered via gavage […]; assay type: functional; details: po; outline: as §3
Mus musculus [11] = assay: Antidyslipidemic activity in western-diet fed mouse expressing LDL-receptor (-/-) assessed as decrease in very-low density lipoprotein level at 10 mg/kg qd for a week administered via gavage by FPLC analysis; assay type: functional; details: po
Outline: (§4)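 LDLR null male mice, six per group, were dosed by gavage once daily for one week (vehicle 5% Solutol, 5% EtOH, 1% wt/v CMC; 5 mL/kg). Serum was collected by cardiac puncture on day 7 under CO2 anaesthesia. Pooled serum from each treatment group was fractionated by FPLC to quantify VLDL and LDL.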

Mus musculus [12] = assay: Antidyslipidemic activity in western-diet fed mouse expressing LDL-receptor (-/-) assessed as decrease in very-low density lipoprotein level at 30 mg/kg qd for a week administered via gavage by FPLC analysis; assay type: functional; details: po; outline: as §4
Rattus norvegicus [13] = assay: Antidyslipidemic activity in ZDF rat assessed as VLDL level at 3 mg/kg for 9 days by FPLC analysis (reference value: 35 mg/dL); assay type: functional, Zucker
[14] = Cmax in beagle dog at 3 mg/kg, po by LC-MS/MS analysis; assay type: ADME, organism-based, Canis lupus familiaris; design: dose 3 mg/kg, route oral; details: in vivo; outline: as §2
[15] = AUC (0 to 24 hrs) in beagle dog at 3 mg/kg, po by LC-MS/MS analysis; assay type: ADME, organism-based, Canis lupus familiaris; design: dose 3 mg/kg, time < 24 hr, route oral; details: in vivo; outline: as §2
[16] = Terminal half life in cynomolgus monkey at 0.91 mg/kg, iv by LC-MS/MS analysis; assay type: ADME, organism-based, Macaca fascicularis; details: in vivo, read-out: beta t1/2 (converted)
Outline: (§5)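 Intravenous dose given in 5% Solutol / 5% EtOH in saline (1 mg/kg rat and dog, 0.91 mpk monkey). Plasma samples collected and analyzed by LC-MS/MS; parameters reported as mean ± SD, N=2-3.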

[17] = Volume of distribution at steady state in cynomolgus monkey at 0.91 mg/kg, iv by LC-MS/MS analysis; assay type: ADME, organism-based, Macaca fascicularis; details: in vivo, read-out: Vdss; outline: as §5
[18] = Cmax in rat at ED50 dose for lipid modulation; assay type: ADME, organism-based; details: in vivo

- Tmax [3]: 1.08 h
- AUC(0-t) at 24 h [4]: 365 ng·h/mL
- half-life [5]: 2 h
- Cmax [14]: 1240 ng/mL
- AUC(0-t) at 24 h [15]: 4690 ng·h/mL
- half-life [16]: 5 h
- Vd [17]: 0.597 L/kg
- Cmax [18]: 4.62 ng/mL
SMILES: Cn1cc(C(=O)O)c2ccc(N3CCC(OCc4c(-c5c(Cl)cccc5Cl)noc4C4CC4)CC3)cc21 [TERN-101]
- Activity (Rattus norvegicus [1]): 74.4 mg/dL
- Activity (Rattus norvegicus [2]): 95 mg/dL
- inhibition in vivo at 1 mg/kg (Mus musculus [6]): 25%
- inhibition in vivo at 10 mg/kg (Mus musculus [7]): 76%
- inhibition in vivo at 30 mg/kg (Mus musculus [8]): 83%
- inhibition in vivo at 3 mg/kg (Mus musculus [9]): 57%
- inhibition in vivo at 30 mg/kg (Mus musculus [10]): 83%
- inhibition in vivo at 10 mg/kg (Mus musculus [11]): 96%
- inhibition in vivo at 30 mg/kg (Mus musculus [12]): 98%
- Activity (Rattus norvegicus [13]): 21.9 mg/dL
